Screening results: PubChem BioAssay, The Scripps Research Institute Molecular Screening Center
PRMT1 inh: PRMT1 (human) inhibition, primary screen | inhibition, % at 2.79 µM | AID 652257 | 370,000 compounds, 1.3% hits | Q99873 | recombinant PRMT1, activity-based probe fluorescence polarization;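 active means inhibition above about 21% made by adding two undisclosed values, limit read from the data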
UHRF1 MBD2 ctr: blocks human UHRF1 binding to methylated DNA; Q96T88; UHRF1 binding to methylated oligo, TR-FRET; inhibition, % at 4.4 µM; 370,000 compounds, 0.75% hits; AID 687016; in the data active means inhibition above about 21%;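 further: UHRF1 SRA domain binding a hemimethylated CpG hairpin DNA probe; 0% = median of test compound wells and 100% = reference inhibitor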
ABHD5-PLIN5 inh: blocks binding of human ABHD5 to perilipin-5 | Split G. princeps luciferase complementation, luminescence, 4 h | inhibition, % at 4 µM | 360,000 compounds, 0.78% hits | AID 602281;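 active means inhibition above the mean inhibition across every tested compound plus 3 SD, cut at about 22% in these data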;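 further: 0% = DMSO only wells and the 100% control is not disclosed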
MBD2 DNA inh: blocks human MBD2 binding to methylated DNA; 370,000 compounds, 0.31% hits; Q9UBB5; AID 686964; TR-FRET, MBD2 binding to methylated oligonucleotide; inhibition, % at 4.4 µM; in the data active means inhibition above about 13%
LEDGF integ inh: blocks HIV-1 LEDGF/p75-dependent DNA integration. TR-FRET IN-LEDGF/p75 DNA integration, Eu/Cy5. inhibition, % at 3.7 µM. 370,000 compounds, 0.64% hits. AID 743269;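 active means inhibition above the screen-wide mean plus 3 SD, cut at about 13% in these data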;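 further: signal is the Cy5 over europium emission ratio at 671 and 618 nm; 0% = plate median of compound wells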
RBBP9 inh: blocks human serine hydrolase RBBP9; 220,000 compounds, 0.2% hits; recombinant RBBP9, FP-Rh probe fluorescence polarization; inhibition, % at 7.94 µM;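 active means inhibition above the campaign mean of all tested compounds plus 3 SD, cut at about 14% in these data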;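 further: plate controls were DMSO wells with RBBP9 for no effect and wells lacking RBBP9 protein for full effect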
Target sequence (O75884 whole entry, looked up): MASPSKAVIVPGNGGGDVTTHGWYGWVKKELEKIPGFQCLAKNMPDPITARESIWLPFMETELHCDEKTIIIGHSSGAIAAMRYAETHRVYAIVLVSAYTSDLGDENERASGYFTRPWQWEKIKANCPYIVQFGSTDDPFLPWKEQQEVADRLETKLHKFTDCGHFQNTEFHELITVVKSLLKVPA
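Material: RBBP9 protein. Amount: RBBP9 at 2.5 µM in dispensed solution, before mixing. Schedule: 30 min then 45 min, 25 °C. Medium: Tris buffer pH 8.0, NaCl, Pluronic. Measured by: fluorescence polarization. Measure: percent inhibition from mP, scaled between DMSO and no-protein wells. Replication: one well per compound.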
PRMT1 inh conf: confirmation of human PRMT1 inhibitors | shares compounds with PRMT1 inh | recombinant His-PRMT1, activity-based probe fluorescence polarization | inhibition, % at 2.79 µM | 3,300 compounds, 42% hits;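 active means mean inhibition across replicates above the hit cutoff derived for the earlier primary screen, cut at about 22% in these data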
* hit, by the source's call; . = no result shown. The list is not random: actives were taken first. Their share in the collection is about 3.1%.

SMILES	PRMT1 inh	UHRF1 MBD2 ctr	ABHD5-PLIN5 inh	MBD2 DNA inh	LEDGF integ inh	RBBP9 inh	PRMT1 inh conf
CC(=O)OCCC(CC(C)C)NC(=O)[C@H](CC(C)C)NC(=O)OCc1ccccc1 (stereo partly drawn)	-3	-3	.	-1	1	.	.
Nc1ccc2c3c(cccc13)-c1ccccc1-2	58*	0	-15	-1	-3	.	61*
CCc1c(O)nc(SCC(=O)Nc2ccccc2C)n(-c2ccc(C)cc2)c1=O	30*	1	-3	-1	4	.	13
Cc1ccc(NC(=O)c2cccc3c2-c2ccccc2C3=O)c(C)c1	0	-3	.	0	-4	.	.
COC(=O)C1=C(C)N(Cc2ccccc2C(F)(F)F)C(=NCC2CC2)NC1c1cccc(F)c1 (stereo not drawn)	-3	-3	.	2	6	.	.
COC(=O)C1CN(Cc2ccc(OC)cc2)CCS(=O)(=O)N1Cc1cn(CCOC(C)=O)nn1 (stereo not drawn)	2	15	.	9	1	.	.
Cc1ccc(-n2c(SCC(=O)NN=Cc3ccc(-c4ccccc4)cc3)nnc2-c2ccccc2)cc1	0	-1	.	0	-2	.	.
CCOC(=O)[C@]12CCCC3=C1N(CCC3)C(=O)[C@@H](CC(=O)NCCC(C)C)C2	-4	0	.	1	-1	.	.
O=C1CCC[C@H]2C[C@H](NCc3ccccc3Cl)CC[C@]23CCCN13	-3	-1	.	4	-2	.	.
O=C(NCc1ccccc1Cl)c1ccc(Cn2cc(C(F)(F)F)ccc2=O)cc1	-2	0	-6	-2	3	1	.
Cc1ccc(C)c(S(=O)(=O)Nc2ccc(O)c3ccccc23)c1	6	0	-15	-17	8	.	.
CCN(CC)C(=O)CSc1nnc(-c2ccccn2)n1C	1	3	.	6	3	.	.
O=C(O)c1ccc(NNC(=S)Nc2cc(C(F)(F)F)ccc2Cl)cc1	27*	0	-25	-5	0	.	12
CC(=O)Nc1ccc(Oc2cnc3ccccc3n2)cc1	0	-5	2	5	1	3	.
COCCCn1c(=NC(=O)c2ccccc2)c(C#N)cc2c(=O)n3cccc(C)c3nc21	31*	3	6	4	2	-2	-5
CCOC(=O)c1sc(NC(=O)C(C)C)c(C#N)c1C	29*	2	-10	7	3	4	2
FC(F)(F)c1nc(=S)c2ccccc2[nH]1	33*	2	-6	-1	-5	-11	25*
Cc1ccc(C(=O)Nc2sc(C)c(C)c2C(=O)c2ccccc2)cc1	51*	5	-4	4	-1	-3	3
C/C(=N/Nc1ccnc2cc(Cl)ccc12)c1ccc(O)cc1	37*	17	-4	1	2	.	1
Oc1ccc2c(c1)OCC1(O)Cc3cc(O)c(O)cc3C21 (stereo not drawn)	125*	3	9	1	9	.	119*
c1ccc(-c2cnc(SCCN3CCOCC3)n2CC2CCCO2)cc1 (stereo not drawn)	2	-1	-1	3	4	5	.
Cc1ccc(Cl)cc1N1C(=O)CC(Sc2ncccn2)C1=O (stereo not drawn)	32*	1	-5	-5	5	.	0
S=C(Nc1ccccn1)c1ccccn1	32*	2	-11	3	-1	1	8
CCCC1CCC2(CC1)CCC2OC(=O)Nc1ccc2c(c1)OCO2 (stereo not drawn)	2	-1	.	0	0	.	.
COc1ccc(S[C@]2(C(=O)N3CCOCC3)CC(=O)N(C(=O)/C=C/c3ccccc3)[C@@H]2c2ccc(OC)cc2)cc1	11	-1	.	0	5	.	.
O=C(CSc1nc2c(sc3ccccc32)c(=O)n1CCCN1CCCC1)NCc1ccco1	27*	13	-1	2	-2	-3	11
Cc1cc(O)c(Sc2ncn[nH]2)cc1NS(=O)(=O)c1ccc(Cl)cc1	2	0	12	-5	6	.	.
CCOc1ccc(N2C(=O)CC(N3CCC(O)(c4ccc(Br)cc4)CC3)C2=O)cc1 (stereo not drawn)	56*	4	4	-3	-2	1	-1
O=C(CC1C(=O)OCC2CCCCN21)Nc1ccccc1C(F)(F)F (stereo not drawn)	48*	16	-1	-4	-3	-5	4
